Screens: PubChem BioAssay, The Scripps Research Institute Molecular Screening Center
An excerpt weighted towards active compounds, which were near 1.6% of everything screened.
LEDGF integ inh: blocks HIV-1 LEDGF/p75-dependent DNA integration | TR-FRET IN-LEDGF/p75 DNA integration, Eu/Cy5 | inhibition, % at 3.7 µM | hit rate 0.64% among 370,000 | AID 743269;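 active means inhibition above the screen-wide mean plus 3 SD, cut at about 13% in these data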;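 further: signal is the Cy5 over europium emission ratio at 671 and 618 nm; 0% = plate median of compound wells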
MBD2 DNA inh: inhibitors of human MBD2 binding to methylated oligonucleotide; TR-FRET; AID 686964; inhibition, % at 4.4 µM; hit rate 0.31% among 370,000; Q9UBB5; in the data active means inhibition above about 13%
TDP2 inh: blocks human TDP2 phosphodiesterase activity; O95551; recombinant TDP2, T5PNP hydrolysis, p-nitrophenol absorbance 415 nm; inhibition, % at 12.8 µM; hit rate 0.34% among 370,000; AID 720702;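 active means inhibition above the mean of all tested compounds plus 3 SD, set per campaign, cut at about 25% in these data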;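 further: 0% = DMSO with enzyme and 100% = buffer with substrate but no TDP2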
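System: recombinant human TDP2 / Amount: 120 nM TDP2 per well / Also added: 5 mM T5PNP chromogenic substrate / Doses: 12.8 µM single point, 1% DMSO / Incubation: 2 h at 37 °C / Detection: p-Nitrophenol epi absorbance / Evaluation: % inhibition relative to enzyme-containing and enzyme-free wells / Repeats: singlicate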
UHRF1 binding: UHRF1 methyl-DNA binding inhibition; hit rate 0.75% among 370,000; inhibition, % at 4.4 µM; UHRF1 binding to methylated oligo, TR-FRET; Q96T88; in the data active means inhibition above about 21%;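 further: UHRF1 SRA domain binding a hemimethylated CpG hairpin DNA probe; 0% = median of test compound wells and 100% = reference inhibitor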
Target sequence (Q96T88 whole entry, looked up, the tested form may be a part): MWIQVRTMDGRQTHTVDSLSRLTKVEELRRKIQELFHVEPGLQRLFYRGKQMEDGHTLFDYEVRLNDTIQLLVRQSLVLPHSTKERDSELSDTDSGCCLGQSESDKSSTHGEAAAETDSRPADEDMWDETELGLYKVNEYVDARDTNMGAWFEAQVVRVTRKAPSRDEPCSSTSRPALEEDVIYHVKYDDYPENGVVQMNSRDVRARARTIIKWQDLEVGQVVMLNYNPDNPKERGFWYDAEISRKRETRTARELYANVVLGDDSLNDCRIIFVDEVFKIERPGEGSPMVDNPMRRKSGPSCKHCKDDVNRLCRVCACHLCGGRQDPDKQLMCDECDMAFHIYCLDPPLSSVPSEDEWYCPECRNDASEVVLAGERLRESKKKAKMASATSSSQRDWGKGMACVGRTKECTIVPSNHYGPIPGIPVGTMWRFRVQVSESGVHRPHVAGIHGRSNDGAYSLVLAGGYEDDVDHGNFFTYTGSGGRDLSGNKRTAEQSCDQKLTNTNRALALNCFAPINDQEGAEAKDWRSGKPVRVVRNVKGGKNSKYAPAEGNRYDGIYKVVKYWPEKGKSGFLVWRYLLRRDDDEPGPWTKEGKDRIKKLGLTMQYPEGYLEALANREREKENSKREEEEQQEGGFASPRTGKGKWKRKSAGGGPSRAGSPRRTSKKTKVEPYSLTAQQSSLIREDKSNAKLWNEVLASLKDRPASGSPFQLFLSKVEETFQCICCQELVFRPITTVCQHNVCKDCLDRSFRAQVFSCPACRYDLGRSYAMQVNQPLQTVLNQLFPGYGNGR
TDP2 confirm: human TDP2 inhibition, confirmation; shares compounds with TDP2 inh; recombinant human TDP2, absorbance read-out; inhibition, % at 12.8 µM; hit rate 22% among 1,100; in the data active means inhibition above about 25%;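 further: 0% = vehicle with enzyme and 100% = no enzyme buffer only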
* hit, by the source's call.

COc1cc2c(cc1OC)C(C)N(C(=O)c1ccc(C)o1)CC2 (stereo not drawn) was read as LEDGF integ inh -3, MBD2 DNA inh -1, TDP2 inh 11 and UHRF1 binding 0.
CC1=C(C(=O)OC(C)C)C2(O)C(=O)c3ccccc3C2(O)N1 (stereo not drawn) was read as LEDGF integ inh 3, MBD2 DNA inh -8, TDP2 inh 44*, UHRF1 binding -7 and TDP2 confirm 13.
Screening CSCC(C)N1CCC(n2nccc2NC(=O)CCCc2ccccc2)CC1 (stereo not drawn) returned LEDGF integ inh -1, MBD2 DNA inh 10, TDP2 inh -8 and UHRF1 binding 1.
`Oc1ccc(NCc2ccc(OCc3ccccc3)cc2)cc1` gave LEDGF integ inh 7, MBD2 DNA inh -9, TDP2 inh 34*, UHRF1 binding 9 and TDP2 confirm 39*.
C=CCOc1cccc(C2C(C(=O)c3ccco3)=C(O)C(=O)N2CCN2CCOCC2)c1 (stereo not drawn) was read as LEDGF integ inh 10, MBD2 DNA inh 7, TDP2 inh 41*, UHRF1 binding 19 and TDP2 confirm -7.
Cc1ccc(NC(=O)CN2C(=O)NC3(CCc4ccccc43)C2=O)cc1S(=O)(=O)N1CCCCC1 (stereo not drawn) was read as LEDGF integ inh 3, MBD2 DNA inh 2, TDP2 inh 90*, UHRF1 binding -2 and TDP2 confirm -13.
`CCCCn1c(N)c(N(CC(C)C)C(=O)c2cccc(OCc3ccccc3)c2)c(=O)[nH]c1=O` gave LEDGF integ inh -1, MBD2 DNA inh -2, TDP2 inh 25*, UHRF1 binding 2 and TDP2 confirm -4.
For CCOc1nc(Nc2ccc(Cl)cc2)nc(OCC)n1 the results were LEDGF integ inh 5, MBD2 DNA inh 0, TDP2 inh -8 and UHRF1 binding 4.
`C=CCn1c(SCc2cccc(C(F)(F)F)c2)nnc1-c1ccc(OC)cc1` gave LEDGF integ inh -3, MBD2 DNA inh 4, TDP2 inh 2 and UHRF1 binding -3.
Screening COc1ccc(OC)c(C(c2c(C)[nH][nH]c2=O)c2c(C)[nH][nH]c2=O)c1 returned LEDGF integ inh 0, MBD2 DNA inh -6, TDP2 inh 50*, UHRF1 binding -6 and TDP2 confirm 8.
O=C1CC(N2CCOCC2)=NN1c1ccc([N+](=O)[O-])cc1 was read as LEDGF integ inh 3, MBD2 DNA inh -6, TDP2 inh 65*, UHRF1 binding 4 and TDP2 confirm 6.
Screening COc1ccc(Nc2nc3ccccc3n3cnnc23)cc1Cl returned LEDGF integ inh 1, MBD2 DNA inh 2, TDP2 inh 26*, UHRF1 binding -5 and TDP2 confirm -4.
`Cc1ccc2oc(-c3ccccc3C(=O)O)cc(=O)c2c1` gave LEDGF integ inh -2, MBD2 DNA inh 3, TDP2 inh 8 and UHRF1 binding 1.
For N#CCc1cnc2ccccc2n1 the results were LEDGF integ inh 0, MBD2 DNA inh -8, TDP2 inh 28*, UHRF1 binding -1 and TDP2 confirm 22.
For Cc1cc(C)cc(C(=O)OCCCN(C)C2CN(Cc3cn(Cc4ccccc4Cl)nn3)S(=O)(=O)C2)c1 (stereo not drawn) the results were LEDGF integ inh -1, MBD2 DNA inh -1, TDP2 inh 9 and UHRF1 binding 6.
Screening COc1ccc(OC)c(S(=O)(=O)N2CCCC(C(=O)N3CCN(Cc4ccccc4)CC3)C2)c1 (stereo not drawn) returned LEDGF integ inh -4, MBD2 DNA inh 10, TDP2 inh 0 and UHRF1 binding 4.
`COC(=O)C1=CN(Cc2ccccc2)C=C(C(=O)OC)C1c1ccc(OC)c(OC)c1` gave LEDGF integ inh -1, MBD2 DNA inh 3, TDP2 inh 26*, UHRF1 binding -4 and TDP2 confirm 5.
NC(=O)C1CCCN(C(=O)CCCNC(=O)c2ccc(Cl)cc2)C1 (stereo not drawn) was read as LEDGF integ inh -1, MBD2 DNA inh 4, TDP2 inh 30*, UHRF1 binding 0 and TDP2 confirm 7.
For COc1cc(CNc2ccc(O)cc2)cc(Br)c1OCc1ccccc1 the results were LEDGF integ inh 10, MBD2 DNA inh -8, TDP2 inh 36*, UHRF1 binding 5 and TDP2 confirm -5.
Cc1ccc(-n2c(SCC(=O)c3ccc(O)c(O)c3)nnc2-c2ccccc2)cc1 was read as LEDGF integ inh 11, MBD2 DNA inh 10, TDP2 inh -3 and UHRF1 binding 6.
Screening O=C(Cc1ccccc1[N+](=O)[O-])NC1CC1 returned LEDGF integ inh 2, MBD2 DNA inh 0, TDP2 inh 3 and UHRF1 binding 0.
Cc1cc(C(F)(F)F)nn1CC(=O)NCc1ccco1 was read as LEDGF integ inh 4, MBD2 DNA inh 0, TDP2 inh 31*, UHRF1 binding 3 and TDP2 confirm 4.
`Cc1ccc(NC2=C(N3CCOCC3)C(=O)c3ccccc3C2=O)cc1` gave LEDGF integ inh 30*, MBD2 DNA inh 0, TDP2 inh 60*, UHRF1 binding 15 and TDP2 confirm 51*.
CCOc1ccc(N(CC(=O)Nc2c(C)n(C)n(-c3ccccc3)c2=O)S(=O)(=O)c2cc(OC)ccc2OC)cc1 was read as LEDGF integ inh -5, MBD2 DNA inh 4, TDP2 inh -6 and UHRF1 binding 3.
Screening COC(=O)[C@H](C)NC(=O)c1cc2c(cn1)[nH]c1ccccc12 returned LEDGF integ inh -1, MBD2 DNA inh 4, TDP2 inh 5 and UHRF1 binding 0.
CSCCC(NC(=O)c1ccccc1Cl)C(=O)N1CCN(C(C)=O)CC1 (stereo not drawn) was read as LEDGF integ inh 0, MBD2 DNA inh 3, TDP2 inh 5 and UHRF1 binding 0.
Screening CC1CCN(CCOc2cc(Cl)ccc2Cl)CC1 returned LEDGF integ inh 0, MBD2 DNA inh 2, TDP2 inh 25*, UHRF1 binding -3 and TDP2 confirm 1.
Screening C[C@@H]1OC(C2CCCCC2)N(C)[C@H]2C[C@H]3c4[nH]c5c(-c6ccc7c(c6)OCO7)cccc5c4CCN3C[C@@H]12 (stereo partly drawn) returned LEDGF integ inh -1, MBD2 DNA inh -1, TDP2 inh -8 and UHRF1 binding 0.
COC(=O)[C@]12C[C@H](CC(=O)NCCCCc3ccccc3)C(=O)N(Cc3cccc4ccccc34)C1=C[C@H](C(C)(C)C)O[C@@H]2C was read as LEDGF integ inh 1, MBD2 DNA inh -1, TDP2 inh -4 and UHRF1 binding -4.
Screening CC(C)(C)N(Cc1cn(Cc2ccccc2)nn1)S(=O)(=O)c1ccccc1Br returned LEDGF integ inh 6, MBD2 DNA inh -6, TDP2 inh -17 and UHRF1 binding 5.
For Cc1cc(Nc2cccc(F)c2)cc(=O)n1-c1cccc(F)c1 the results were LEDGF integ inh 0, MBD2 DNA inh -3, TDP2 inh -2 and UHRF1 binding -1.
O=C(Cc1c[nH]c2ccccc12)Nc1ccc(Nc2cccnc2)c(-c2ccc(-c3ccccc3)cc2F)c1 was read as LEDGF integ inh -1, MBD2 DNA inh -4, TDP2 inh -10 and UHRF1 binding 1.
For O=C(Cn1c(-c2cncs2)nc2ccccc21)NCc1cccs1 the results were LEDGF integ inh -2, MBD2 DNA inh 4, TDP2 inh 7 and UHRF1 binding -1.
